The text below walks through data of ChEMBL document CHEMBL3244429, “Antischistosomal effects of 5-(2,4,5-trichlorophenyl)hydantoin and related compounds” (J Med Chem, 1977).

Calls of active or inactive are those of the source. The calls are words filed in the database; no cut-off is given here.

Series [1] deals with Schistosoma mansoni. Description: Antischistosomal activity against Schistosoma mansoni Puerto Rican infected mouse assessed as reduction in live schistosomes at 249 mg/kg/day, through diet for 14 days. In kind it is functional. The note with it: 336 h. The gist of the method:
(§1)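 Mice carrying a Puerto Rican strain of S. mansoni received drug mixed into a powdered diet for 14 days, with dose expressed as mg/kg per day. The read-out was the reduction in live schistosomes in the infected mice.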

For series [2], the system named is Schistosoma mansoni. Nature of the series: Antischistosomal activity against Schistosoma mansoni Puerto Rican infected mouse assessed as infected mouse at 249 mg/kg/day, through diet for 14 days. It is filed as functional. The gist of the method: as §1
In series [3] the test system is Schistosoma mansoni. Nature of the series: Antischistosomal activity against Schistosoma mansoni Puerto Rican infected mouse assessed as infected mouse at 329 mg/kg/day, through diet for 14 days. In kind it is functional. The gist of the method: as §1
Series [4] deals with Schistosoma mansoni. Description: Antischistosomal activity against Schistosoma mansoni Puerto Rican infected mouse assessed as reduction in live schistosomes at 329 mg/kg/day, through diet for 14 days. It is filed as functional. The settings on record: 336 h. The gist of the method: as §1
Series [5] has as its system Schistosoma mansoni. Nature of the series: Antischistosomal activity against Schistosoma mansoni Puerto Rican infected mouse assessed as reduction in live schistosomes at 78 mg/kg/day, through diet for 14 days. The settings on record: 336 h. It is filed as functional. The gist of the method:
as §1

The nature of series [6]: Toxicity in mouse po dosed through diet for 14 days. In kind it is organism-based. The settings on record: in vivo. The gist of the method:
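Mice infected with a Puerto Rican strain of *Schistosoma mansoni*; drug mixed into a powdered diet and fed orally for 14 days; doses expressed as mg/kg per day.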

Series [7] relates to Schistosoma mansoni. Description: Antischistosomal activity against Schistosoma mansoni Puerto Rican infected mouse assessed as infected mouse at 78 mg/kg/day, through diet for 14 days. In kind it is functional. The gist of the method: as §1
In series [8] the test system is Schistosoma mansoni. Nature of the series: Antischistosomal activity against Schistosoma mansoni Puerto Rican infected mouse assessed as reduction in live schistosomes at 376 mg/kg/day, through diet for 14 days. The settings on record: 336 h. In kind it is functional. The gist of the method:
as §1

For series [9], the system named is Schistosoma mansoni. Nature of the series: Antischistosomal activity against Schistosoma mansoni Puerto Rican infected mouse assessed as infected mouse at 376 mg/kg/day, through diet for 14 days. In kind it is functional. The gist of the method:
as §1

The test system of series [10] is Schistosoma mansoni. Description: Antischistosomal activity against Schistosoma mansoni Puerto Rican infected mouse assessed as infected mouse at 400 mg/kg/day, through gavage for 10 days. In kind it is functional.
Series [11] concerns Schistosoma mansoni. Nature of the series: Antischistosomal activity against Schistosoma mansoni Puerto Rican infected mouse assessed as reduction in live schistosomes at 400 mg/kg/day, through gavage for 10 days. It is filed as functional. The note with it: po, 240 h.
Series [12] has as its system Schistosoma mansoni. Nature of the series: Antischistosomal activity against Schistosoma mansoni Puerto Rican infected mouse assessed as reduction in live schistosomes at 332 mg/kg/day, through diet for 14 days. In kind it is functional. The note with it: 336 h. The gist of the method: as §1
Series [13] concerns Schistosoma mansoni. Description: Antischistosomal activity against Schistosoma mansoni Puerto Rican infected mouse assessed as infected mouse at 332 mg/kg/day, through diet for 14 days. In kind it is functional. The gist of the method: as §1
Series [14] deals with Schistosoma mansoni. Nature of the series: Antischistosomal activity against Schistosoma mansoni Puerto Rican infected mouse assessed as infected mouse at 146 mg/kg/day, through diet for 14 days. It is filed as functional. The gist of the method:
as §1

The test system of series [15] is Schistosoma mansoni. Nature of the series: Antischistosomal activity against Schistosoma mansoni Puerto Rican infected mouse assessed as reduction in live schistosomes at 146 mg/kg/day, through diet for 14 days. It is filed as functional. The settings on record: 336 h. The gist of the method:
as §1

Series [16] has as its system Schistosoma mansoni. Nature of the series: Antischistosomal activity against Schistosoma mansoni infected rhesus monkey assessed as temporary egg suppression at 200 mg/kg/day, through gavage for 10 days. In kind it is functional, organism-based. The gist of the method:
(§2)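 S. mansoni-infected rhesus monkeys were dosed daily by gavage. Assessment was by egg output over time (temporary suppression) and by the number of live and dead worms remaining in the treated animal.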

For series [17], the system named is Schistosoma mansoni. Nature of the series: Antischistosomal activity against Schistosoma mansoni infected rhesus monkey assessed as removal of all worms at 200 mg/kg/day, through gavage for 5 to 10 days. In kind it is functional, organism-based. The gist of the method: as §2
Series [18] relates to Schistosoma mansoni. Description: Antischistosomal activity against Schistosoma mansoni Puerto Rican infected mouse assessed as infected mouse at 302 mg/kg/day, through diet for 14 days. It is filed as functional. The gist of the method: as §1
Series [19] relates to Schistosoma mansoni. Nature of the series: Antischistosomal activity against Schistosoma mansoni Puerto Rican infected mouse assessed as reduction in live schistosomes at 302 mg/kg/day, through diet for 14 days. It is filed as functional. The settings on record: 336 h. The gist of the method: as §1
For series [20], the system named is Schistosoma mansoni. Nature of the series: Antischistosomal activity against Schistosoma mansoni Puerto Rican infected mouse assessed as infected mouse at 347 mg/kg/day, through diet for 14 days. It is filed as functional. The gist of the method: as §1
Series [21] relates to Schistosoma mansoni. Nature of the series: Antischistosomal activity against Schistosoma mansoni Puerto Rican infected mouse assessed as reduction in live schistosomes at 347 mg/kg/day, through diet for 14 days. The note with it: 336 h. In kind it is functional. The gist of the method: as §1
The subject of series [22] is Schistosoma mansoni. Nature of the series: Antischistosomal activity against Schistosoma mansoni Puerto Rican infected mouse assessed as infected mouse at 269 mg/kg/day, through diet for 14 days. In kind it is functional. The gist of the method:
as §1

Series [23] deals with Schistosoma mansoni. Description: Antischistosomal activity against Schistosoma mansoni Puerto Rican infected mouse assessed as infected mouse at 200 mg/kg/day, through gavage for 5 days. It is filed as functional.
Series [24] relates to Schistosoma mansoni. Description: Antischistosomal activity against Schistosoma mansoni Puerto Rican infected mouse assessed as infected mouse at 100 mg/kg/day, through gavage for 10 days. In kind it is functional.
For series [25], the system named is Schistosoma mansoni. Nature of the series: Antischistosomal activity against Schistosoma mansoni Puerto Rican infected mouse assessed as reduction in live schistosomes at 269 mg/kg/day, through diet for 14 days. It is filed as functional. The note with it: 336 h. The gist of the method:
as §1

Series [26] concerns Schistosoma mansoni. Nature of the series: Antischistosomal activity against Schistosoma mansoni Puerto Rican infected mouse assessed as reduction in live schistosomes at 200 mg/kg/day, through gavage for 5 days. In kind it is functional. The settings on record: po, 120 h.
Series [27] relates to Schistosoma mansoni. Nature of the series: Antischistosomal activity against Schistosoma mansoni Puerto Rican infected mouse assessed as reduction in live schistosomes at 100 mg/kg/day, through gavage for 10 days. In kind it is functional. The settings on record: po, 240 h.

For the molecule `O=C1NCCN1c1ncc([N+](=O)[O-])s1` [NIRIDAZOLE], in the series on Schistosoma mansoni [1], the inhibition in vivo at 249 mg/kg/day amounted to 99%. The Activity with Schistosoma mansoni [2] came to 17%.

Take `O=C1NC(=O)C(c2ccc(Cl)c(Cl)c2)N1` (centres undefined): the Activity with Schistosoma mansoni [3] is recorded as 100%. Besides, the inhibition in vivo at 329 mg/kg/day in the series with Schistosoma mansoni [4] came to 0%.

On to `CN(C)CCCN1C(=O)NC(c2cc(Cl)c(Cl)cc2Cl)C1=O` (centres undefined), for which the inhibition in vivo at 78 mg/kg/day in the series with Schistosoma mansoni [5] came out at 0%. This molecule also had an MTD at 336 h in series [6] of 78 mg/kg. Further, the Activity in the series with Schistosoma mansoni [7] was 100%.

For the molecule `CC1(c2ccc(Cl)c(Cl)c2)NC(=O)NC1=O` (centres undefined), the inhibition in vivo at 376 mg/kg/day in the series with Schistosoma mansoni [8] worked out at 38%. The Activity in the series on Schistosoma mansoni [9] is listed as 100%.

Turning to `O=C1NC(=O)C(c2cc(Cl)c(Cl)cc2Cl)N1` (centres undefined) [listing 1 of 2 here], the figures for the Activity with Schistosoma mansoni [3] and with Schistosoma mansoni [10] were 67% and 100%, respectively. In addition, in the series on Schistosoma mansoni [4], the inhibition in vivo at 329 mg/kg/day was found to be 80%. Also, in the series with Schistosoma mansoni [11], the inhibition in vivo at 400 mg/kg/day stood at 0%.

For the molecule `Cc1c(Cl)ccc(C2(C)NC(=O)NC2=O)c1Cl` (centres undefined), the inhibition in vivo at 332 mg/kg/day in the series on Schistosoma mansoni [12] is 26%. Moreover, the Activity with Schistosoma mansoni [13] was found to be 100%.

For the molecule `O=C1NC(c2cc(Cl)c(Cl)cc2Cl)C(=O)N1CO` (centres undefined), the Activity in the series with Schistosoma mansoni [14] amounted to 100%. Moreover, the inhibition in vivo at 146 mg/kg/day in the series on Schistosoma mansoni [15] is 0%.

Turning to `O=C1NC(=O)C(c2cc(Cl)c(Cl)cc2Cl)N1` (centres undefined) [listing 2 of 2 here], the inhibition result in the series on Schistosoma mansoni [16] was “Dose-dependent effect”. Moreover, in the series on Schistosoma mansoni [17], the inhibition result is “Active”.

Take `O=C1NC(=O)C(c2ccc(Cl)cc2Cl)N1` (centres undefined): the Activity with Schistosoma mansoni [18] worked out at 100%. Besides, the inhibition in vivo at 302 mg/kg/day with Schistosoma mansoni [19] worked out at 36%.

In the case of `O=C1NC(=O)C(c2c(Cl)cccc2Cl)N1` (centres undefined), the Activity in the series on Schistosoma mansoni [20] is listed as 100%. Further, the inhibition in vivo at 347 mg/kg/day with Schistosoma mansoni [21] was found to be 2%.

With `O=C1[N-]C(=O)C(c2cc(Cl)c(Cl)cc2Cl)N1.[Na+]` (centres undefined), the Activity with Schistosoma mansoni [22], in the series on Schistosoma mansoni [23] and with Schistosoma mansoni [24] was 100% each time. In addition, the inhibition in vivo at 269 mg/kg/day with Schistosoma mansoni [25] was 65%. Further, in the series with Schistosoma mansoni [26], the inhibition in vivo at 200 mg/kg/day came out at 86%. Moreover, the inhibition in vivo at 100 mg/kg/day in the series on Schistosoma mansoni [27] worked out at 76%.

Usually inhibition in vivo stands for the percentage by which the read-out fell short of the control.
